Data reported in ChEMBL document CHEMBL3044702, “Synthesis and insecticidal activities of novel N-sulfenyl-N'-tert-butyl-N,N'-diacylhydrazines. 3. N-(alkyldithio), n-(aminothio), and N,N-dithio derivatives” (2008).
≈ marks a conversion by molar mass, not a printed value.

Tests used:
Assay type in all cases: functional
Mythimna separata [1] = assay: Larvicidal activity against fourth-instar larval stage of Mythimna separata (Oriental armyworm) in compound-pretreated corn leaves assessed as mortality at 10 mg/kg at 25 +/-1 degC measured after 4 days
Method in brief: (§1)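 Insects were reared in the laboratory and tested at 25 ± 1 °C, with repeats as statistics required. Larvae were scored dead or alive. Mortality was corrected by Abbott's formula and expressed on a 0–100 scale, where 0 is no activity and 100 is total kill.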

Mythimna separata [2] = assay: Larvicidal activity against fourth-instar larval stage of Mythimna separata (Oriental armyworm) in compound-pretreated corn leaves assessed as mortality at 200 mg/kg at 25 +/-1 degC measured after 4 days; method in brief: as §1
Mythimna separata [3] = assay: Larvicidal activity against fourth-instar larval stage of Mythimna separata (Oriental armyworm) in compound-pretreated corn leaves assessed as mortality at 50 mg/kg at 25 +/-1 degC measured after 4 days; method in brief: as §1
Mythimna separata [4] = assay: Larvicidal activity against fourth-instar larval stage of Mythimna separata (Oriental armyworm) in compound-pretreated corn leaves assessed as mortality at 100 mg/kg at 25 +/-1 degC measured after 4 days; method in brief: as §1
Mythimna separata [5] = assay: Larvicidal activity against fourth-instar larval stage of Mythimna separata (Oriental armyworm) in compound-pretreated corn leaves assessed as mortality at 5 mg/kg at 25 +/-1 degC measured after 4 days; method in brief: as §1
Mythimna separata [6] = assay: Larvicidal activity against fourth-instar larval stage of Mythimna separata (Oriental armyworm) in compound-pretreated corn leaves assessed as mortality at 25 mg/kg at 25 +/-1 degC measured after 4 days; method in brief: as §1
Mythimna separata [7] = assay: Larvicidal activity against fourth-instar larval stage of Mythimna separata (Oriental armyworm) in compound-pretreated corn leaves assessed as mortality at 2.5 mg/kg at 25 +/-1 degC measured after 4 days; method in brief: as §1
Mythimna separata [8] = assay: Larvicidal activity against fourth-instar larval stage of Mythimna separata (Oriental armyworm) in compound-pretreated corn leaves assessed as mortality at 20 mg/kg at 25 +/-1 degC measured after 4 days; method in brief: as §1
Mythimna separata [9] = assay: Larvicidal activity against fourth-instar larval stage of Mythimna separata (Oriental armyworm) in compound-pretreated corn leaves assessed as mortality at 30 mg/kg at 25 +/-1 degC measured after 4 days; method in brief: as §1
Mythimna separata [10] = assay: Larvicidal activity against fourth-instar larval stage of Mythimna separata (Oriental armyworm) in compound-pretreated corn leaves assessed as mortality at 40 mg/kg at 25 +/-1 degC measured after 4 days; method in brief: as §1
Plutella xylostella [11] = assay: Toxic ratio of RH-5992 LC50 to compound LC50 for second-instar larval stage of Plutella xylostella (diamondback moth) measured after 6 days by leaf-dip method
Method in brief: (§2)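 Leaf-dip assay on laboratory-reared diamondback moth larvae at 25 ± 1 °C. Fresh cabbage leaf disks 1.8 cm across were dipped in test solution for 15 s. Larvae were scored dead or alive, and mortality was corrected by Abbott's formula. Mortality-regression data were put through Finney probit analysis to give LC50 for the test compounds and the parent reference.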

Plutella xylostella [12] = assay: Larvicidal activity against second-instar larval stage of Plutella xylostella (diamondback moth) in cabbage leaves assessed as mortality at 25 +/-1 degC treated for 15 secs before larval infestation measured after 6 days by leaf-dip method; settings: 144 h; method in brief: as §2

SMILES	mortality at 10 mg/kg (Mythimna separata [1]) [%]	mortality at 200 mg/kg (Mythimna separata [2]) [%]	mortality at 50 mg/kg (Mythimna separata [3]) [%]	mortality at 100 mg/kg (Mythimna separata [4]) [%]	mortality at 5 mg/kg (Mythimna separata [5]) [%]	mortality at 25 mg/kg (Mythimna separata [6]) [%]	mortality at 2.5 mg/kg (Mythimna separata [7]) [%]	mortality at 20 mg/kg (Mythimna separata [8]) [%]	mortality at 30 mg/kg (Mythimna separata [9]) [%]	mortality at 40 mg/kg (Mythimna separata [10]) [%]	RatioLC50 (Plutella xylostella [11])	LC50 (Plutella xylostella [12]) [µg/mL]
Cc1cc(C)cc(C(=O)N(N(SSN(C(=O)c2ccc(Cl)cc2)N(C(=O)c2cc(C)cc(C)c2)C(C)(C)C)C(=O)c2ccc(Cl)cc2)C(C)(C)C)c1	0	100	60	90	–	–	–	–	–	–	–	–
CCCCSSN(C(=O)c1ccc(Cl)cc1)N(C(=O)c1ccccc1)C(C)(C)C	90	–	–	–	30	100	0	–	–	–	–	–
CC(C)(C)N(NC(=O)c1ccccc1)C(=O)c1ccccc1 [RH-5849]	0	–	95	–	–	70	–	–	–	–	–	–
Cc1cccc(C(=O)N(NC(=O)c2ccccc2)C(C)(C)C)c1	0	100	30	50	–	–	–	–	–	–	–	–
CC(C)(C)N(C(=O)c1ccccc1)N(SSN(C(=O)c1ccccc1)N(C(=O)c1ccccc1)C(C)(C)C)C(=O)c1ccccc1	5	95	60	85	–	–	–	–	–	–	–	–
CCCCSSN(C(=O)c1ccc(CC)cc1)N(C(=O)c1cc(C)cc(C)c1)C(C)(C)C	100	–	–	–	100	–	90	–	–	–	–	–
CCOC(=O)CCN(Cc1ccccc1)SN(Cc1ccc(CC)cc1)N(C(=O)c1cc(C)cc(C)c1)C(C)(C)C	–	–	–	–	–	–	100	–	–	–	–	–
CCc1ccc(C(=O)N(SSN(C(=O)c2ccc(CC)cc2)N(C(=O)c2cc(C)cc(C)c2)C(C)(C)C)N(C(=O)c2cc(C)cc(C)c2)C(C)(C)C)cc1	10	100	100	100	–	–	–	95	100	100	–	–
Cc1cc(C)cc(C(=O)N(NC(=O)c2ccccc2)C(C)(C)C)c1	10	100	80	100	–	–	–	–	–	–	–	–
Cc1cccc(C(=O)N(N(SSN(C(=O)c2ccccc2)N(C(=O)c2cccc(C)c2)C(C)(C)C)C(=O)c2ccccc2)C(C)(C)C)c1	0	100	10	50	–	–	–	–	–	–	–	–
Cc1cc(C)cc(C(=O)N(NC(=O)c2ccc3c(c2C)OC(C)C3)C(C)(C)C)c1 (stereo not drawn) [FUXIAN]	–	–	–	–	100	–	90	–	–	–	–	–
Cc1cccc(C(=O)N(N(SSN(C(=O)c2ccc(Cl)cc2)N(C(=O)c2cccc(C)c2)C(C)(C)C)C(=O)c2ccc(Cl)cc2)C(C)(C)C)c1	0	100	100	100	–	–	–	–	–	–	–	–
CCCCSSN(C(=O)c1cccc(OC)c1C)N(C(=O)c1cc(C)cc(C)c1)C(C)(C)C	100	–	–	–	100	100	100	–	–	–	–	–
CCc1ccc(C(=O)NN(C(=O)c2cc(C)cc(C)c2)C(C)(C)C)cc1 [TEBUFENOZIDE]	75	100	100	100	95	–	55	100	100	100	1	56.9 (≈ 161 µM)
CCCSSN(C(=O)c1ccc(CC)cc1)N(C(=O)c1cc(C)cc(C)c1)C(C)(C)C	100	–	–	–	100	–	100	–	–	–	–	–
CCc1ccc(CN(SNc2ccc(Cl)cc2)N(C(=O)c2cc(C)cc(C)c2)C(C)(C)C)cc1	90	–	–	–	80	100	0	–	–	–	–	–
Cc1cc(C)cc(C(=O)N(NC(=O)c2ccc(Cl)cc2)C(C)(C)C)c1	30	100	100	100	–	–	–	50	–	100	–	–
CC(C)(C)N(C(=O)c1ccccc1)N(SSN(C(=O)c1ccc(Cl)cc1)N(C(=O)c1ccccc1)C(C)(C)C)C(=O)c1ccc(Cl)cc1	10	–	100	100	–	–	–	75	85	100	–	–
CCCSSN(C(=O)c1ccccc1)N(C(=O)c1ccccc1)C(C)(C)C	0	–	100	–	–	90	–	–	–	–	–	–
CC(C)(C)N(NC(=O)c1ccc(Cl)cc1)C(=O)c1ccccc1 [HALOFENOZIDE]	0	100	100	100	70	–	10	85	95	100	–	–
CCCSSN(C(=O)c1ccc(Cl)cc1)N(C(=O)c1ccccc1)C(C)(C)C	80	–	–	–	20	100	0	–	–	–	–	–
CCCCSSN(C(=O)c1ccccc1)N(C(=O)c1ccccc1)C(C)(C)C	0	–	100	–	–	90	–	–	–	–	–	–
CCCCSSN(C(=O)c1ccc2c(c1C)OC(C)C2)N(C(=O)c1cc(C)cc(C)c1)C(C)(C)C (stereo not drawn)	100	–	–	–	100	100	80	–	–	–	–	–
Cc1cc(C)cc(C(=O)N(N(SSN(C(=O)c2ccccc2)N(C(=O)c2cc(C)cc(C)c2)C(C)(C)C)C(=O)c2ccccc2)C(C)(C)C)c1	0	100	10	70	–	–	–	–	–	–	–	–
CCc1ccc(CN(SNc2ccc(C)cc2)N(C(=O)c2cc(C)cc(C)c2)C(C)(C)C)cc1	–	–	–	–	–	–	100	–	–	–	–	–
CCCSSN(C(=O)c1ccc2c(c1C)OC(C)C2)N(C(=O)c1cc(C)cc(C)c1)C(C)(C)C (stereo not drawn)	100	–	–	–	100	100	100	–	–	–	–	–
Cc1cccc(C(=O)N(NC(=O)c2ccc(Cl)cc2)C(C)(C)C)c1	0	100	90	100	–	–	–	–	–	–	–	–
CCCSSN(C(=O)c1cccc(OC)c1C)N(C(=O)c1cc(C)cc(C)c1)C(C)(C)C	100	–	–	–	100	100	100	–	–	–	–	–
